From ChEMBL document CHEMBL3580633, “Benzoxaborole antimalarial agents. Part 4. Discovery of potent 6-(2-(alkoxycarbonyl)pyrazinyl-5-oxy)-1,3-dihydro-1-hydroxy-2,1-benzoxaboroles” (J Med Chem, 2015)

Assays:
[1] = tested on: Plasmodium berghei; assay: Antiplasmodial activity against Plasmodium berghei infected in Swiss Webster mouse assessed as mouse survival at 11 mg/kg, po dosed once daily for 4 consecutive days beginning 1 hr after initial infection and measured on day 5 post infection by Giemsa staining method; format: functional
Summary of the method: (§1)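 Female Swiss Webster mice (about 20 g) infected ip with 6 × 10^6 P. berghei-infected erythrocytes. Oral gavage once daily for 4 days, starting 1 h after infection. Vehicle PEG300/propylene glycol/water (55/25/20 by weight). Giemsa-smear parasitemia counted daily from day 4. Mice euthanised above 50% parasitemia. Survival followed to day 21, 5 mice per dose, chloroquine 30 mg/kg as reference.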

[2] = tested on: Plasmodium berghei; assay: Antiplasmodial activity against Plasmodium berghei infected in Swiss Webster mouse assessed as mouse survival at 100 mg/kg, po dosed once daily for 4 consecutive days beginning 1 hr after initial infection and measured on day 5 post infection by Giemsa staining method; format: functional; summary of the method: as §1
[3] = tested on: Plasmodium berghei; assay: Antiplasmodial activity against Plasmodium berghei infected in Swiss Webster mouse assessed as mouse survival at 33 mg/kg, po dosed once daily for 4 consecutive days beginning 1 hr after initial infection and measured on day 5 post infection by Giemsa staining method; format: functional
Summary of the method: (§2)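 Female Swiss Webster mice (about 20 g) were infected ip with 6 × 10^6 P. berghei-infected erythrocytes from a donor mouse. They were dosed by oral gavage once daily for 4 days, starting 1 h post-infection, in PEG 300/propylene glycol/water (55/25/20 by weight). Parasitemia was read daily on Giemsa smears from day 4, and mice were euthanized above 50% parasitemia. Percent survival was tracked to 21 days.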

[4] = tested on: Plasmodium berghei; assay: Antiplasmodial activity against Plasmodium berghei infected in Swiss Webster mouse assessed as mouse survival at 3 mg/kg, po dosed once daily for 4 consecutive days beginning 1 hr after initial infection and measured on day 9 post infection by Giemsa staining method; format: functional; summary of the method: as §1
[5] = tested on: Plasmodium berghei; assay: Antiplasmodial activity against Plasmodium berghei infected in Swiss Webster mouse assessed as mouse survival at 11 mg/kg, po dosed once daily for 4 consecutive days beginning 1 hr after initial infection and measured on day 4 post infection by Giemsa staining method; format: functional; summary of the method: as §1
[6] = tested on: Plasmodium berghei; assay: Antiplasmodial activity against Plasmodium berghei infected in Swiss Webster mouse assessed as mouse survival at 100 mg/kg, po dosed once daily for 4 consecutive days beginning 1 hr after initial infection and measured on day 4 post infection by Giemsa staining method; format: functional; summary of the method: as §1
[7] = tested on: Plasmodium berghei; assay: Antiplasmodial activity against Plasmodium berghei infected in Swiss Webster mouse assessed as mouse survival at 1 mg/kg, po dosed once daily for 4 consecutive days beginning 1 hr after initial infection and measured on day 7 post infection by Giemsa staining method; format: functional; summary of the method: as §1
[8] = tested on: Plasmodium berghei; assay: Antiplasmodial activity against Plasmodium berghei infected in Swiss Webster mouse assessed as mouse survival at 3 mg/kg, po dosed once daily for 4 consecutive days beginning 1 hr after initial infection and measured on day 5 post infection by Giemsa staining method; format: functional; summary of the method: as §1
[9] = tested on: Plasmodium berghei; assay: Antiplasmodial activity against Plasmodium berghei infected in Swiss Webster mouse assessed as mouse survival at 11 mg/kg, po dosed once daily for 4 consecutive days beginning 1 hr after initial infection and measured on day 9 post infection by Giemsa staining method; format: functional; summary of the method: as §1
[10] = tested on: Plasmodium berghei; assay: Antiplasmodial activity against Plasmodium berghei infected in Swiss Webster mouse assessed as mouse survival at 33 mg/kg, po dosed once daily for 4 consecutive days beginning 1 hr after initial infection and measured on day 8 post infection by Giemsa staining method; format: functional; summary of the method: as §2
[11] = AUC (0 to infinity) in CD1 mouse at 5 mg/kg, iv by HPLC coupled to tandem mass spectrometry; format: ADME, organism-based; set-up: dose 5 mg/kg, route intravenous, time infinity; settings: in vivo
Summary of the method: (§3)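 Adult female CD-1 mice received 5 mg/kg by both the iv and the oral-gavage route. Two vehicles were used: PEG 400/dimethylacetamide/water (45/10/45, pH 5.8), or PEG 300/propylene glycol/water (55/25/20, pH 5.9). Blood samples were collected and drug was quantified by HPLC-tandem MS.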

[12] = tested on: Plasmodium berghei; assay: Antiplasmodial activity against Plasmodium berghei infected in Swiss Webster mouse assessed as mouse survival at 11 mg/kg, po dosed once daily for 4 consecutive days beginning 1 hr after initial infection and measured on day 11 post infection by Giemsa staining method; format: functional; summary of the method: as §1
[13] = AUC (0 to infinity) in CD1 mouse at 5 mg/kg, po by HPLC coupled to tandem mass spectrometry; format: ADME, organism-based; set-up: dose 5 mg/kg, route oral, time infinity; settings: in vivo; summary of the method: as §3
[14] = tested on: Plasmodium berghei; assay: Antiplasmodial activity against Plasmodium berghei infected in Swiss Webster mouse assessed as mouse survival at 11 mg/kg, po dosed once daily for 4 consecutive days beginning 1 hr after initial infection and measured on day 12 post infection by Giemsa staining method; format: functional; summary of the method: as §1
[15] = tested on: Plasmodium berghei; assay: Antiplasmodial activity against Plasmodium berghei infected in Swiss Webster mouse assessed as mouse survival at 33 mg/kg, po dosed once daily for 4 consecutive days beginning 1 hr after initial infection and measured on day 10 post infection by Giemsa staining method; format: functional; summary of the method: as §2
[16] = Tmax in CD1 mouse at 5 mg/kg, po by HPLC coupled to tandem mass spectrometry; format: ADME, organism-based; settings: in vivo; summary of the method: as §3
[17] = tested on: Plasmodium berghei; assay: Antiplasmodial activity against Plasmodium berghei infected in Swiss Webster mouse assessed as mouse survival at 100 mg/kg, po dosed once daily for 4 consecutive days beginning 1 hr after initial infection and measured on day 10 post infection by Giemsa staining method; format: functional; summary of the method: as §1
[18] = Terminal half life in CD1 mouse at 5 mg/kg, iv by HPLC coupled to tandem mass spectrometry; format: ADME, organism-based; settings: in vivo, read-out: beta t1/2 (converted); summary of the method: as §3
[19] = Volume of distribution at steady state in CD1 mouse at 5 mg/kg, iv by HPLC coupled to tandem mass spectrometry; format: ADME, organism-based; settings: in vivo, read-out: Vdss; summary of the method: as §3
[20] = Cmax in CD1 mouse at 5 mg/kg, po by HPLC coupled to tandem mass spectrometry; format: ADME, organism-based; set-up: dose 5 mg/kg, route oral; settings: in vivo; summary of the method: as §3
[21] = Clearance in CD1 mouse at 5 mg/kg, iv by HPLC coupled to tandem mass spectrometry; format: ADME, organism-based; settings: in vivo; summary of the method: as §3
[22] = tested on: Plasmodium berghei; assay: Antiplasmodial activity against Plasmodium berghei infected in Swiss Webster mouse assessed as mouse survival at 100 mg/kg, po dosed once daily for 4 consecutive days beginning 1 hr after initial infection and measured on day 11 post infection by Giemsa staining method; format: functional; summary of the method: as §1
[23] = tested on: Plasmodium berghei; assay: Antiplasmodial activity against Plasmodium berghei infected in Swiss Webster mouse assessed as mouse survival at 33 mg/kg, po dosed once daily for 4 consecutive days beginning 1 hr after initial infection and measured on day 12 post infection by Giemsa staining method; format: functional; summary of the method: as §2
[24] = tested on: Plasmodium berghei; assay: Antiplasmodial activity against Plasmodium berghei infected in Swiss Webster mouse assessed as mouse survival at 33 mg/kg, po dosed once daily for 4 consecutive days beginning 1 hr after initial infection and measured on day 11 post infection by Giemsa staining method; format: functional; summary of the method: as §2
[25] = tested on: Mus musculus; assay: Oral bioavailability in CD1 mouse at 5 mg/kg by HPLC coupled to tandem mass spectrometry; format: ADME, organism-based; settings: in vivo; summary of the method: as §3
[26] = tested on: Plasmodium berghei; assay: Antiplasmodial activity against Plasmodium berghei infected in Swiss Webster mouse assessed as mouse survival at 11 mg/kg, po dosed once daily for 4 consecutive days beginning 1 hr after initial infection and measured on day 10 post infection by Giemsa staining method; format: functional; summary of the method: as §1
[27] = tested on: Plasmodium berghei; assay: Antiplasmodial activity against Plasmodium berghei infected in Swiss Webster mouse assessed as mouse survival at 100 mg/kg, po dosed once daily for 4 consecutive days beginning 1 hr after initial infection and measured on day 12 post infection by Giemsa staining method; format: functional; summary of the method: as §1

| Structure (SMILES) | survival at 11 mg/kg [1] [%] | survival at 100 mg/kg [2] [%] | survival at 33 mg/kg [3] [%] | survival at 3 mg/kg [4] [%] | survival at 11 mg/kg [5] [%] | survival at 100 mg/kg [6] [%] | survival at 1 mg/kg [7] [%] | survival at 3 mg/kg [8] [%] | survival at 11 mg/kg [9] [%] | survival at 33 mg/kg [10] [%] | AUC(0-inf) [11] [ng·h/mL] | survival at 11 mg/kg [12] [%] | AUC(0-inf) [13] [ng·h/mL] | survival at 11 mg/kg [14] [%] | survival at 33 mg/kg [15] [%] | Tmax [16] [min] | survival at 100 mg/kg [17] [%] | half-life [18] [min] | Vd [19] [L/kg] | survival at 11 mg/kg [26] [%] | also measured |
| --- | --- | --- | --- | --- | --- | --- | --- | --- | --- | --- | --- | --- | --- | --- | --- | --- | --- | --- | --- | --- | --- |
| O=C(O)c1ccc(Oc2ccc3c(c2)B(O)OC3)cn1 | 100 | 100 | 100 | 0 | 100 | 100 | 60 | 100 | 0 | 60 |  |  |  |  |  |  |  |  |  |  |  |
| COC(=O)c1cnc(Oc2ccc3c(c2)B(O)OC3)cn1 | 100 | 100 | 100 | 40 | 100 | 100 | 100 | 100 | 80 | 100 | 400 | 80 | 100 | 0 | 100 | 15 | 100 | 18 | 0.926 | 80 | Cmax [20]: 160 ng/mL; clearance [21]: 208 mL/min/kg; survival at 100 mg/kg [22]: 100%; survival at 33 mg/kg [23]: 20%; survival at 33 mg/kg [24]: 100%; F [25]: 23%; survival at 100 mg/kg [27]: 100% |
| O=C(O)c1cnc(Oc2ccc3c(c2)B(O)OC3)cn1 | 100 | 100 | 100 | 0 | 100 | 100 | 80 | 100 | 20 | 80 |  | 20 |  | 0 | 40 |  | 60 |  |  | 20 | survival at 100 mg/kg [22]: 60%; survival at 33 mg/kg [23]: 0%; survival at 33 mg/kg [24]: 40%; survival at 100 mg/kg [27]: 0% |
| NC(=O)c1cnc(Oc2ccc3c(c2)B(O)OC3)cn1 | 100 | 100 | 100 | 0 | 100 | 100 | 60 | 100 | 60 | 100 | 2200 |  | 2290 |  | 0 | 15 | 0 | 24 | 0.973 | 0 | Cmax [20]: 1380 ng/mL; clearance [21]: 37.7 mL/min/kg; F [25]: 99% |
